Experimental data reported in ChEMBL document CHEMBL4251719, “Drimane Sesquiterpenoids Noncompetitively Inhibit Human α4β2 Nicotinic Acetylcholine Receptors with Higher Potency Compared to Human α3β4 and α7 Subtypes” (J Nat Prod, 2018).
Active and inactive are the calls of the source. The calls are words filed in the database; no cut-off is given here.

Tests used:
Format in all cases: cell-based
[1] = biological target: T1, Neuronal acetylcholine receptor; alpha3/beta4 (Homo sapiens, UniProt P30926+P32297); assay: Antagonist activity at human alpha3beta4 nAChR expressed in HEK293 cells assessed as inhibition of (+/-)-epibatidine-induced calcium influx preincubated for 5 mins followed by (+/-)-epibatidine addition measured for 78 secs by Fluo-4-AM dye based FLIPR assay
Summary of the method: (§1)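 Fluo-4-loaded cells (1 h, 37 °C, 2.5 mM probenecid) washed twice in HBSS/1% FBS, then preincubated 5 min with test ligand at various concentrations. 0.1 μM (±)-epibatidine added on FLIPR after 5-reading baseline; fluorescence (ex 488/em 510 nm) recorded 78 s. Response normalized to maximal epibatidine response; IC50 and nH from nonlinear least-squares curve fits; SD, n = 3.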

[2] = biological target: T1, Neuronal acetylcholine receptor; alpha3/beta4; assay: Agonist activity at human alpha3beta4 nAChR expressed in HEK293 cells assessed as increase in calcium influx at 100 uM measured for 78 secs by Fluo-4-AM dye based FLIPR assay
Summary of the method: (§2)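 Cells seeded 5 × 10^4/well 72 h before, 37 °C, 5% CO2; medium switched to HBSS (pH 7.4)/1% FBS 16–24 h before assay. Loaded 1 h at 37 °C with Fluo-4 plus 2.5 mM probenecid. Compound added alone on FLIPR, fluorescence (ex 488/em 510 nm) recorded 78 s; response normalized to maximal (±)-epibatidine response.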

[3] = biological target: T2, Neuronal acetylcholine receptor; alpha4/beta2 (Homo sapiens, UniProt P17787+P43681); assay: Antagonist activity at human alpha4beta2 nAChR expressed in HEK293 cells assessed as inhibition of (+/-)-epibatidine-induced calcium influx preincubated for 5 mins followed by (+/-)-epibatidine addition measured for 78 secs by Fluo-4-AM dye based FLIPR assay; summary of the method: as §1
[4] = biological target: T2, Neuronal acetylcholine receptor; alpha4/beta2; assay: Agonist activity at human alpha4beta2 nAChR expressed in HEK293 cells assessed as increase in calcium influx at 100 uM measured for 78 secs by Fluo-4-AM dye based FLIPR assay; summary of the method: as §2
[5] = biological target: T2, Neuronal acetylcholine receptor; alpha4/beta2; assay: Antagonist activity at human alpha4beta2 nAChR expressed in HEK293 cells assessed as inhibition of (+/-)-epibatidine-induced calcium influx at 1 uM preincubated for 5 mins followed by (+/-)-epibatidine addition measured for 78 secs by Fluo-4-AM dye based FLIPR assay; summary of the method: as §1
[6] = biological target: T3, Neuronal acetylcholine receptor subunit alpha-7 (Homo sapiens, UniProt P36544); assay: Antagonist activity at human alpha7 nAChR expressed in HEK293 cells assessed as inhibition of (+/-)-epibatidine-induced calcium influx preincubated for 5 mins followed by (+/-)-epibatidine addition measured for 78 secs by Fluo-4-AM dye based FLIPR assay; details: in the assay text read “GH3” for “HEK293”; summary of the method: as §1
[7] = biological target: T3, Neuronal acetylcholine receptor subunit alpha-7; assay: Agonist activity at human alpha7 nAChR expressed in rat GH3 cells assessed as increase in calcium influx at 100 uM measured for 78 secs by Fluo-4-AM dye based FLIPR assay; summary of the method: as §2
[8] = biological target: T2, Neuronal acetylcholine receptor; alpha4/beta2; assay: Antagonist activity at human alpha4beta2 nAChR expressed in HEK293 cells assessed as inhibition of (+/-)-epibatidine-induced calcium influx up to 100 uM preincubated for 5 mins followed by (+/-)-epibatidine addition measured for 78 secs by Fluo-4-AM dye based FLIPR assay; summary of the method: as §1
[9] = biological target: T2, Neuronal acetylcholine receptor; alpha4/beta2; assay: Non-competitive inhibition of human alpha4beta2 nAChR expressed in HEK293 cells assessed as inhibition of (+/-)-epibatidine-induced calcium influx preincubated for 5 mins followed by (+/-)-epibatidine addition measured for 78 secs by Fluo-4-AM dye based FLIPR assay
Summary of the method: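 (±)-Epibatidine concentration–response curves measured on hα4β2 HEK293 cells without drimane or after 5 min preincubation with 0.3, 1.0 and 3.0 μM; Fluo-4 Ca2+ fluorescence on FLIPR, 78 s recording; n = 3.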

[10] = biological target: T2, Neuronal acetylcholine receptor; alpha4/beta2; assay: Antagonist activity at human alpha4beta2 nAChR expressed in HEK293 cells assessed as inhibition of (+/-)-epibatidine-induced calcium influx at 10 to 100 uM preincubated for 5 mins followed by (+/-)-epibatidine addition measured for 78 secs by Fluo-4-AM dye based FLIPR assay relative to control; summary of the method: as §1

T2 sequence (P17787 whole entry): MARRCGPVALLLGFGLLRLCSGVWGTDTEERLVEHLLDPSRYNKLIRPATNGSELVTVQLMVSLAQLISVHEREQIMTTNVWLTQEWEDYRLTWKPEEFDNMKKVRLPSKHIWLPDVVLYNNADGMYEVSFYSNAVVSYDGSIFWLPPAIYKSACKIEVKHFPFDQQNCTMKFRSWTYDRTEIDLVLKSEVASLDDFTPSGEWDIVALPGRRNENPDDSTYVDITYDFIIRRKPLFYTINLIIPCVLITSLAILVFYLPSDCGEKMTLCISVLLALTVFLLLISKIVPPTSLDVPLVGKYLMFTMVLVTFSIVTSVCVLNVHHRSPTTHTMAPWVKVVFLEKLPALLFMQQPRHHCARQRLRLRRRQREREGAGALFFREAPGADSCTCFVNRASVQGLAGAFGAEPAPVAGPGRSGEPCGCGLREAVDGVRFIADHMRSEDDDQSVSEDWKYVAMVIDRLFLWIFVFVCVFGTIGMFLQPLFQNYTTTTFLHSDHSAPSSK
T2 sequence (P43681 whole entry): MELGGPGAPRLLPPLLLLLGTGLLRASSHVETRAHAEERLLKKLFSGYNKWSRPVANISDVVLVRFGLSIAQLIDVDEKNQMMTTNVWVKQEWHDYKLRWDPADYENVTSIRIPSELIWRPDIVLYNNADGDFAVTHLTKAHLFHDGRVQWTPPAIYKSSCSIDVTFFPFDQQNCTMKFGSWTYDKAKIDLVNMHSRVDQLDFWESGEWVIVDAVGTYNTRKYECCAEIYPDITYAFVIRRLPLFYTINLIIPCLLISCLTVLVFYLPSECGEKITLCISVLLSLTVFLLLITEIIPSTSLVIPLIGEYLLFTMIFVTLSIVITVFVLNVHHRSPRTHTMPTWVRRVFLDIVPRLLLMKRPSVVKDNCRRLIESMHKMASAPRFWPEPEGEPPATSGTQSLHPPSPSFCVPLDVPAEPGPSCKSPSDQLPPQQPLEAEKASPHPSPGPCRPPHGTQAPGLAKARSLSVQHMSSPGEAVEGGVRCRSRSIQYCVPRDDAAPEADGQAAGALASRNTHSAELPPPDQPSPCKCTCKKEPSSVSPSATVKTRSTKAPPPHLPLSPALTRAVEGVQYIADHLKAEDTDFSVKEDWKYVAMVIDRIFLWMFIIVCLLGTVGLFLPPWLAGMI
T3 sequence (P36544 whole entry): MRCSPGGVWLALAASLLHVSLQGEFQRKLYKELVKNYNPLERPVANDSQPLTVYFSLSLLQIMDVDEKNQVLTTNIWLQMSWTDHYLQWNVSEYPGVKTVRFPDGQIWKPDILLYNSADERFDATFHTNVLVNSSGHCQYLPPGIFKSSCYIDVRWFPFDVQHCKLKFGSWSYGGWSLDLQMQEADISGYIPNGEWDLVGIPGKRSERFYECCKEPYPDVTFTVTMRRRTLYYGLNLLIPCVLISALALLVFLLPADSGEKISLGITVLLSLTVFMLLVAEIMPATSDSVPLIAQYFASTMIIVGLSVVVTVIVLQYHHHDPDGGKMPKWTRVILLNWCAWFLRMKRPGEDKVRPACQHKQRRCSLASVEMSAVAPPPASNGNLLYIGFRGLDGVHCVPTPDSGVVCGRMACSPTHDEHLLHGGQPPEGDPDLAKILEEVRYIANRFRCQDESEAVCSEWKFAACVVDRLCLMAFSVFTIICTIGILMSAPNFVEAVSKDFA
T1 sequence (P30926 whole entry): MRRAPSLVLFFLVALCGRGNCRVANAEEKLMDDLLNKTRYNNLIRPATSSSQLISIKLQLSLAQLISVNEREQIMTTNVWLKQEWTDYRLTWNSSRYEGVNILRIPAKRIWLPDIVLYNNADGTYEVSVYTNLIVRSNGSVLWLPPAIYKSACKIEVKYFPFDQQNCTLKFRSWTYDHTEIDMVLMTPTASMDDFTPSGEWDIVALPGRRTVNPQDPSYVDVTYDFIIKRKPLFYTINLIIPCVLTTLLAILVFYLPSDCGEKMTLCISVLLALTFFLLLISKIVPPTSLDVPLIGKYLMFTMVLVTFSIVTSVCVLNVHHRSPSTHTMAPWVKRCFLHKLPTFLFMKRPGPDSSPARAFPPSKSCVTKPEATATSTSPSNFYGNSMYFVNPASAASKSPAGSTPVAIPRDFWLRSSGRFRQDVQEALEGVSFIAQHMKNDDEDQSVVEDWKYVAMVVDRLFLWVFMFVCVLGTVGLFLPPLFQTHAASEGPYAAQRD
T1 sequence (P32297 whole entry): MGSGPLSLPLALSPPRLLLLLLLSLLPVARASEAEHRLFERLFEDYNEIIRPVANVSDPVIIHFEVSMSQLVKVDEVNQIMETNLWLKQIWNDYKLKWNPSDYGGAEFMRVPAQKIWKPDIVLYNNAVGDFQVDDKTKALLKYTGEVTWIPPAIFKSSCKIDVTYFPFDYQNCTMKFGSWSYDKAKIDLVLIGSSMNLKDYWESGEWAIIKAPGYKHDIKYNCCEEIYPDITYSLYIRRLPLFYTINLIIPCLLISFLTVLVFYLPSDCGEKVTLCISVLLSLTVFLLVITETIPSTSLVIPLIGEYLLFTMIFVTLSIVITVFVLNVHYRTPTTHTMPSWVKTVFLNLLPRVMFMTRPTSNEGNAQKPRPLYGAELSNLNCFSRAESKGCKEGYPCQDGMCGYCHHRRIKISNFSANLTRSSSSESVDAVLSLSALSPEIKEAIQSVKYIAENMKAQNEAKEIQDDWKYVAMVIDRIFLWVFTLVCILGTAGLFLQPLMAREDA

SMILES	IC50 [1]	Activity [2]	IC50 ([3]; read-out: IC50)	Activity [4]	inhibition [5]	IC50 [6]	Activity [7]	IC50 ([3]; hek293)	inhibition [8]	inhibition [9]	inhibition [10]
CC1(C)CCC[C@]2(C)[C@@H](C=O)C(C=O)=CC[C@@H]12 [POLYGODIAL]	48.2 µM	inactive	62.5 µM	inactive	Active	> 100 µM	inactive				
CC1(C)CCC[C@]2(C)[C@H]3COC(=O)C3=CC[C@@H]12 [CINNAMOLIDE]	2.62 µM	inactive	1.57 µM	inactive	Active	4.64 µM	inactive				
CC1(C)CCC[C@]2(C)[C@@H]3C(=CC[C@@H]12)C(=O)O[C@H]3O [DENDOCARBIN A]	> 100 µM	inactive		inactive		> 100 µM	inactive	Not Active	inactive		
Clc1ccc(C2C[C@@H]3CCC2N3)cn1 (stereo partly drawn)		inactive		inactive	Active		inactive				
CC1(C)CCC[C@]2(C)[C@H]3C(=O)OCC3=CC[C@@H]12 [DRIMENIN]	1.78 µM	inactive	0.97 µM	inactive		13.8 µM	inactive			Active	100%
